Usually viability stands for a read-out of living cells in per cent, often relative to untreated cells. What is called inhibition is the change of the read-out against control, counted positive when it falls.

Calls of active or inactive are those of the source.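 How the source made its calls, unless noted: active means viability at or under a set limit in both replicates, limit being median viability minus 3 SD (cut at about 48% in these data, passing the limit was not always enough); inconclusive means at or under the limit in just one replicate; inactive means at or above the limit in both replicates.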

From PubChem BioAssay come the findings set out here.

Assay [1] is described as follows: reducers of endogenous Her2 protein level, primary screen, SKBR3 breast tumor cells, AlphaScreen, ATP viability (AID 461;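 active means Her2 level under about 52% in both replicate screens, with viability over 70% of control, limit read from the data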;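 on Her2 level: lower value means less Her2 protein in the cells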;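 on viability: percent of carrier control wells set as 100% viability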). Conditions: 18-24 h, measured here: SKBR3 viability, ATP luminescence, at 10 µM. For orientation: In Alpha technology, singlet oxygen from a donor bead excites a nearby acceptor bead.
Assay [2] deals with Receptor tyrosine-protein kinase erbB-2 (Homo sapiens) (UniProt P04626). The description is as above. As to conditions: 18-24 h, at 10 µM, stronger effect = lower value.
Chain of Receptor tyrosine-protein kinase erbB-2 (Homo sapiens) (P04626 whole entry, looked up): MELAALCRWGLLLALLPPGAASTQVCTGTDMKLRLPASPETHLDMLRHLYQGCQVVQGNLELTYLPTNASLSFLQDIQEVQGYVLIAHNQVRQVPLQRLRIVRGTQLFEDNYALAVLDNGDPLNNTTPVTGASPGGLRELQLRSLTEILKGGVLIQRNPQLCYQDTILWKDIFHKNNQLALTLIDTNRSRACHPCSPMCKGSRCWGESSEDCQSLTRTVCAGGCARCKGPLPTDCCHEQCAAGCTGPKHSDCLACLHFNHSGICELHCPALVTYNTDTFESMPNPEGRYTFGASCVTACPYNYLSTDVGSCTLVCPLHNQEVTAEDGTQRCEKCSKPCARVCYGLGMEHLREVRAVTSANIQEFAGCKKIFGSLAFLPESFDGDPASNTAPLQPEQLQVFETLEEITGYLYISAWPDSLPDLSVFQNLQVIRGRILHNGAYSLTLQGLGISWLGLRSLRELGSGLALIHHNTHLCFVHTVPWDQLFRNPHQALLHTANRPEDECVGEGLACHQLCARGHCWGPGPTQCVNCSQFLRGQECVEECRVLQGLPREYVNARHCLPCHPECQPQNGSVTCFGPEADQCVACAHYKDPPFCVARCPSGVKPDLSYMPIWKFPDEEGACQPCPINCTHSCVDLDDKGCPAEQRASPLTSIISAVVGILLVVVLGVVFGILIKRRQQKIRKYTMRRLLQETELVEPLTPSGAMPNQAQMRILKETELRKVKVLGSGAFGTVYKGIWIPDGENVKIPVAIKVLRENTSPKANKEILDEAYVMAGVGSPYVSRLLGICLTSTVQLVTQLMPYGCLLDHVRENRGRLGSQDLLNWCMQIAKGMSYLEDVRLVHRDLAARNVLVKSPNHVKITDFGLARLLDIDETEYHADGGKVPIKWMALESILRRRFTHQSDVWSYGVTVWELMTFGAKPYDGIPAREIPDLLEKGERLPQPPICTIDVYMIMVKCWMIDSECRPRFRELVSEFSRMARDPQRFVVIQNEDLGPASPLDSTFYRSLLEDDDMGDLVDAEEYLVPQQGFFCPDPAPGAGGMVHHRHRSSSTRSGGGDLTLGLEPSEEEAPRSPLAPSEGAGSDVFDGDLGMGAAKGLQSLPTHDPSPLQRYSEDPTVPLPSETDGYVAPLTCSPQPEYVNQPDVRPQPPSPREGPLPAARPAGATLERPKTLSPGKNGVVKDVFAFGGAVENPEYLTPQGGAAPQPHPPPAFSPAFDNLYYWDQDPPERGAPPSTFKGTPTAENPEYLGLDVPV
A short description of assay [3]: SK-BR-3 cell growth inhibitors, pilot screen, 24 h, human (AID 572;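 active means viability at or below 10% of carrier control in both of two separate runs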;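 further: compound exposure lasted between 18 and 24 h rather than exactly 24 h; 100% = carrier-treated control wells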). Conditions: SK-BR-3 viability, CellTiter-Glo luminescence, at 10 µM, stronger effect = lower value. On the technique in general: In ATP-based viability assays light output follows the ATP content of the culture.
Assay [4] is described as follows: HUVEC growth inhibition – cell-based, human, primary screen (AID 575;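 active means viability at or below 30% in both replicate assays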;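 further: 100% = median of untreated cell wells with 0.1% DMSO on each plate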). As to conditions: HUVEC proliferation, CellTiter-Glo luminescence, 72 h; at 10 µM; stronger effect = lower value. A digest of the protocol:
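Test system: primary human umbilical vein endothelial cells. Quantity: 1250 cells/well. Compound: single 10 µM dose, 0.1% DMSO, from 5x medium stock. Timing: 72 h treatment at 37 °C. Detection: ATP-based CellTiter-Glo luminescent read. Benchmarks: vehicle and MePR control wells. Format: 384-well plates coated with collagen.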

Assay [5] can be described thus: growth inhibitors of H69AR lung tumor, primary screen, human, duplicate replicates (AID 580).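 Further: 100% = mean luminescence of untreated wells and 0% = no signal.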 Conditions: H69AR lung tumor cells viability, ATP luminescence, 72 h; at 10 µM; stronger effect = lower value.
Assay [6] in a line: reversal of MRP1-mediated doxorubicin resistance, pilot screen, H69AR cells, doxorubicin co-treatment (AID 601;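 active means viability loss from added drug above about 55%, and viability with drug at most 40%, in both replicates, limit read from the data, passing the limit was not always enough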). Conditions: CellTiter-Glo, 72 h, at 10 µM; for differential viability (reversal): stronger effect = higher value.
Assay [7] can be described thus: 384-well plate pilot, post-Golgi transport modulator project, inhibition of yeast transport mutant growth (AID 636; in the data active means inhibition above about 31%). Conditions: absorbance 615 nm, about 18 h, stronger effect = higher value.
The nature of assay [8]: growth suppression of yeast trafficking mutant, preliminary HTS, modulators of trafficking downstream of Golgi apparatus project, 1536-format plate, OD 615 nm (AID 637; in the data active means inhibition above about 30%). Conditions: yeast transport mutant growth, absorbance 615 nm, 18 h; stronger effect = higher value.
Where [9] appears, read: H69AR cells + 2 uM doxorubicin, measured here: viability with 2 uM doxorubicin, stronger effect = lower value.
[10] abbreviates: H69AR cells, compound alone cytotoxicity.

As for `CC1(C)CC(=O)c2cnc(NCc3ccco3)nc2C1`, the viability in assay [1] is 99%; in assay [3] it was 99% (inactive); in assay [4], 114% (inactive); in assay [5], 96.2% (inactive); in assay [6] (setting [9]), 85.2%; in assay [6] (setting [10]), 96.2%. Also, the Her2 level in assay [2] was 107% (inactive). Further, in assay [6] (H69AR cells + 2 uM doxorubicin), the differential viability (reversal) was 11% (inactive). Further, the inhibition in assay [7] is -10.4% (inactive); in assay [8] it was -8.83% (inactive).

For `CCc1nc2sc3c(c2c(=O)o1)CCCC3`, the viability in assay [1] was 102%; in assay [3], 102% (inactive); in assay [4] it was 82.1% (inactive); in assay [5] it was 96.3% (inactive); in assay [6] (setting [9]), 96.6%; in assay [6] (setting [10]) it was 96.3%. In assay [2], the Her2 level was 81% (inactive). Also, the differential viability (reversal) in assay [6] (H69AR cells + 2 uM doxorubicin) is -0.255% (inactive). In addition, the inhibition in assay [7] was -7.5% (inactive); in assay [8] it was -9.84% (inactive).

With `CCOC(=O)N1CCN(S(=O)(=O)c2cc(Cl)ccc2Cl)CC1`, the viability in assay [1] is 106%; in assay [3], 106% (inactive); in assay [4] it was 90.7% (inactive); in assay [5], 85% (inactive); in assay [6] (setting [9]), 83%; in assay [6] (setting [10]) it was 85%. Also, the Her2 level in assay [2] is 94.5% (inactive). For the same compound, the differential viability (reversal) in assay [6] (H69AR cells + 2 uM doxorubicin) is 2.05% (inactive). The inhibition in assay [7] was -3.38% (inactive); in assay [8] it was -0.32% (inactive).

Consider `CC(O)c1nc2ccccc2n1C1CCCCC1` (stereo not given), for which the viability in assay [1] is 104%; in assay [3], 104% (inactive); in assay [4] it was 124% (inactive); in assay [5], 97.2% (inactive); in assay [6] (setting [9]) it was 85.9%; in assay [6] (setting [10]) it was 97.2%. Further, the Her2 level in assay [2] is 91.5% (inactive). Further, the differential viability (reversal) in assay [6] (H69AR cells + 2 uM doxorubicin) was 11.3% (inactive). Further, the inhibition was -1.18% (inactive) in assay [7] and 3.55% (inactive) in assay [8].

For the compound `CC(NC(=O)C1CCCN(S(=O)(=O)c2cccs2)C1)c1ccccc1` (stereo not given), the viability in assay [1] was 95%; in assay [3], 95% (inactive); in assay [4], 104% (inactive); in assay [5], 89.7% (inactive); in assay [6] (setting [9]), 88.2%; in assay [6] (setting [10]), 89.7%. Also, the Her2 level in assay [2] was 80.5% (inactive). In assay [6] (H69AR cells + 2 uM doxorubicin), the differential viability (reversal) was 1.41% (inactive). The inhibition in assay [7] is 1.03% (inactive); in assay [8], 1.17% (inactive).

For the compound `O=C(Cn1nnc(-c2cccs2)n1)OC1CCCCC1`, the viability in assay [1] was 94.5%; in assay [3], 94.5% (inactive); in assay [4], 81.7% (inactive); in assay [5], 110% (inactive); in assay [6] (setting [9]), 93.3%; in assay [6] (setting [10]), 110%. For the same compound, in assay [2], the Her2 level is 104% (inactive). The differential viability (reversal) in assay [6] (H69AR cells + 2 uM doxorubicin) was 16.9% (inactive). Further, the inhibition was -4.93% (inactive) in assay [7] and -3.39% (inactive) in assay [8].

`O=C1c2ccccc2C(=O)N1CC(O)Cn1nnc2ccccc21` (stereo not given): the viability in assay [1] was 120%; in assay [3], 120% (inactive); in assay [4], 90.9% (inactive); in assay [5] it was 95.9% (inactive); in assay [6] (setting [9]), 91.5%; in assay [6] (setting [10]), 95.9%. Also, the Her2 level in assay [2] was 108% (inactive). For the same compound, the differential viability (reversal) in assay [6] (H69AR cells + 2 uM doxorubicin) is 4.44% (inactive). Moreover, the inhibition in assay [7] was -3.07% (inactive); in assay [8], -3.71% (inactive).

`Cc1ccc(C)c2[nH]c(=O)c(CN(CCN3CCCC3)C(=O)Nc3cccc(Cl)c3)cc12`: the viability in assay [1] was 87%; in assay [3], 87% (inactive); in assay [4], 15.6% (active); in assay [5], 26.6% (active); in assay [6] (setting [9]) it was 32.8%; in assay [6] (setting [10]) it was 26.6%. In assay [2], the Her2 level was 84% (inactive). Moreover, the differential viability (reversal) in assay [6] (H69AR cells + 2 uM doxorubicin) was -6.23% (inactive). For the same compound, the inhibition was -8.22% (inactive) in assay [7] and -0.32% (inactive) in assay [8].

With `COC(=O)c1[nH]c2cc(OC)ccc2c1NC(=O)CN1CCOCC1`, the viability in assay [1] is 116%; in assay [3] it was 116% (inactive); in assay [4], 95% (inactive); in assay [5], 94.3% (inactive); in assay [6] (setting [9]), 91.3%; in assay [6] (setting [10]), 94.3%. Also, in assay [2], the Her2 level is 90.5% (inactive). For the same compound, the differential viability (reversal) in assay [6] (H69AR cells + 2 uM doxorubicin) is 3.07% (inactive). Also, the inhibition is 0% (inactive) in assay [7] and -4.19% (inactive) in assay [8].

For `COc1ccc(C2=Nn3c(nnc3-c3ccccc3)SC2)cc1OC`, the viability in assay [1] is 124%; in assay [3] it was 124% (inactive); in assay [4], 78.1% (inactive); in assay [5], 81.7% (inactive); in assay [6] (setting [9]), 79.3%; in assay [6] (setting [10]), 81.7%. For the same compound, in assay [2], the Her2 level is 101% (inactive). Further, the differential viability (reversal) in assay [6] (H69AR cells + 2 uM doxorubicin) was 2.4% (inactive). The values for the inhibition in assay [7] and in assay [8] were -4.47% (inactive) and 5.65% (inactive), respectively.

As for `CC(C)C(NC(=O)c1ccccc1NC(=O)c1ccco1)C(=O)O` (stereo not given), the viability in assay [1] was 114%; in assay [3], 114% (inactive); in assay [4], 94.8% (inactive); in assay [5] it was 91.6% (inactive); in assay [6] (setting [9]), 89.1%; in assay [6] (setting [10]) it was 91.6%. Also, in assay [2], the Her2 level was 77.5% (inactive). Further, the differential viability (reversal) in assay [6] (H69AR cells + 2 uM doxorubicin) was 2.44% (inactive). The values for the inhibition in assay [7] and in assay [8] were -8.24% (inactive) and 6.98% (inactive), respectively.

Regarding `COc1ccc(S(=O)(=O)C(C#N)c2nc3ccccc3nc2N2CCCC(C)C2)cc1` (stereo not given), the viability in assay [1] was 112%; in assay [3], 112% (inactive); in assay [4] it was 51.2% (inactive); in assay [5] it was 75.5% (inactive); in assay [6] (setting [9]), 86%; in assay [6] (setting [10]), 75.5%. In assay [2], the Her2 level is 102% (inactive). For the same compound, the differential viability (reversal) in assay [6] (H69AR cells + 2 uM doxorubicin) is -10.6% (inactive). Besides, the figures for the inhibition in assay [7] and in assay [8] were -2.21% (inactive) and 6.67% (inactive), respectively.

Regarding `CCn1c(SC)nc2c(c1=O)SC(C)C2` (stereo not given), the viability in assay [1] is 111%; in assay [3] it was 111% (inactive); in assay [4], 113% (inactive); in assay [5], 98.4% (inactive); in assay [6] (setting [9]) it was 81.2%; in assay [6] (setting [10]), 98.4%. The Her2 level in assay [2] is 110% (inactive). Besides, the differential viability (reversal) in assay [6] (H69AR cells + 2 uM doxorubicin) is 17.2% (inactive). For the same compound, the inhibition in assay [7] is -4.67% (inactive); in assay [8] it was 1.8% (inactive).

For `O=C(NCC1CCCO1)c1ccccc1-c1nc(-c2ccc(Cl)cc2)no1` (stereo not given), the viability in assay [1] was 78.5%; in assay [3] it was 78.5% (inactive); in assay [4] it was 76% (inactive); in assay [5] it was 95.1% (inactive); in assay [6] (setting [9]), 88.1%; in assay [6] (setting [10]), 95.1%. For the same compound, in assay [2], the Her2 level was 87.5% (inactive). In addition, the differential viability (reversal) in assay [6] (H69AR cells + 2 uM doxorubicin) is 6.99% (inactive). Besides, the inhibition is -5.68% (inactive) in assay [7] and 1.8% (inactive) in assay [8].

Take `COCCNC(=O)CN1CCN(C(c2ccccc2)c2ccccc2)CC1`: the viability in assay [1] is 86%; in assay [3], 86% (inactive); in assay [4], 84.3% (inactive); in assay [5] it was 93.1% (inactive); in assay [6] (setting [9]), 92.2%; in assay [6] (setting [10]) it was 93.1%. Also, the Her2 level in assay [2] is 117% (inactive). Further, the differential viability (reversal) in assay [6] (H69AR cells + 2 uM doxorubicin) was 0.91% (inactive). Also, the inhibition in assay [7] was -0.39% (inactive); in assay [8], -5.08% (inactive).

For `Cc1c(C(=O)NCc2cccnc2)sc2ncn(CC(=O)N3CCCCC3C)c(=O)c12` (stereo not given), the viability is 98% in assay [1]; 98% (inactive) in assay [3]; 102% (inactive) in assay [4]; 97% (inactive) in assay [5]; 95.8% in assay [6] (setting [9]); 97% in assay [6] (setting [10]). For the same compound, the Her2 level in assay [2] is 88.5% (inactive). In addition, the differential viability (reversal) in assay [6] (H69AR cells + 2 uM doxorubicin) is 1.24% (inactive). For the same compound, the results for the inhibition in assay [7] and in assay [8] were -0.79% (inactive) and 1.61% (inactive), respectively.
